The record followed here is ChEMBL document CHEMBL5316295, “Systematic Design of Adenosine Analogs as Inhibitors of a Clostridioides difficile-Specific DNA Adenine Methyltransferase Required for Normal Sporulation and Persistence” (J Med Chem, 2023).

Assay [1] in a line: Inhibition of Clostridioides difficile-specific DNA adenine methyltransferase PDB 7RFK using 5'-CGA TTC AAA AAG TCC CAA G-3' and 3'-GCT AAG TTT TTC AGG GTT C-5' as substrate and SAM as cosubstrate preincubated for 5 mins followed by substrate and cosubstrate addition and measured after 3 mins by MTase-Glo assay. In a few lines: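 Then 2.5 μM 19-bp dsDNA and 40 μM SAM were added, 3 min at ~22 °C, TFA quench (0.1%). Luminescent SAH readout against a serially diluted SAH standard curve; IC50 and Hill slope reported.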

The nature of assay [2]: Binding affinity to Clostridioides difficile-specific DNA adenine methyltransferase PDB 7RFK by MicroCal PEAQ ITC analysis. The gist of the method:
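CamA (pXC2184 construct) in 325 mM NaCl, 20 mM Tris–HCl pH 7.5, 0.5 mM TCEP, 10% DMSO at 25 °C; 200–900 μM compound titrated into 20–60 μM protein (0.2 μL initial injection then 18 × 2 μL; reverse titration for poorly soluble compounds). Data fitted to a one-site model with offset subtracted to obtain K_D.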
(In ITC the heat of successive injections is recorded.)

For a further assay, the system named is Caulobacter vibrioides. As to the kind of experiment: Inhibition of Caulobacter vibrioides CcrM using 5'-CGA TTC AAA AAG TCC CAA G-3' and 3'-GCT AAG TTT TTC AGG GTT C-5' as substrate and SAM as cosubstrate at 10 uM incubated for 5 mins. In a few lines:
(§1)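 Conditions were enzyme 0.1 μM, DNA 5 μM, SAM 30 μM, inhibitor 10 μM, at ~22 °C in 50 mM Tris–HCl pH 7.5, 100 mM NaCl, 1 mM DTT, 0.25% DMSO, run 5 min. Substrate and SAM levels were above K_M.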

Assay [3] deals with T1, DNA adenine methylase (Escherichia coli K-12) (UniProt P0AEE8).
T1 sequence (whole entry): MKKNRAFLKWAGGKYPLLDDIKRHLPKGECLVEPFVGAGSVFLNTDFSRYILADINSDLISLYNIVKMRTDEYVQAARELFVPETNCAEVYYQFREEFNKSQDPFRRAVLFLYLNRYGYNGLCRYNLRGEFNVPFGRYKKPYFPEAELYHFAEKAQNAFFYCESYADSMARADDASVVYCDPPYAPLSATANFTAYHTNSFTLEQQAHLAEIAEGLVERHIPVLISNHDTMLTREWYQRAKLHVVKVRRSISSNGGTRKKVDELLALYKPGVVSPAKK
As to the kind of experiment: Inhibition of Escherichia coli Dam using 5'-CCG CGG ATC CTG CT-3' and 3'-GGC GCC TAG GAC GA-5' as substrate and SAM as cosubstrate at 10 uM incubated for 5 mins. The gist of the method: as §1

In assay [4] the target is mRNA (2'-O-methyladenosine-N(6)-)-methyltransferase (Homo sapiens) (UniProt Q9H4Z3). In words: Inhibition of human PCIF1 using m7GpppAmG as substrate and SAM as cosubstrate at 10 uM incubated for 15 mins. The gist of the method: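 Enzyme 0.1 μM with 5 μM RNA, 30 μM SAM and 10 μM inhibitor at ~22 °C in 50 mM Tris–HCl pH 7.5, 100 mM NaCl, 1 mM DTT, 0.25% DMSO. PCIF1 run 15 min with capped RNA; MettL5-Trm112 run 1 h with ssRNA.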

Assay [5] has as its target DNMT3A-DNMT3L (Mus musculus) (UniProt O88508+Q9CWR8). As to the kind of experiment: Inhibition of mouse DNMT3A/DNMT3L using 5'-G CATGCGTTCTAATTAGAAUGCATG-3' and 3'-GTA CGS AAG ATT AAT CTT GCG TAC G-5' as substrate and SAM as cosubstrate at 10 uM incubated for 1 hr. It is filed as protein-complex assay. In a few lines:
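Dnmt3a-3L (0.5 μM) with 5 μM dsDNA, 25 μM SAM and 10 μM inhibitor in 20 mM Tris pH 7.5, 40 mM NaCl, 4 mM DTT, 20% glycerol, run 1 h at 37 °C.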

The nature of assay [6]: Binding affinity to Clostridioides difficile-specific DNA adenine methyltransferase by MicroCal PEAQ ITC analysis. The gist of the method: (§2)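 Test compound (200–900 μM) titrated into CamA (20–60 μM) at 25 °C in 325 mM NaCl, 20 mM Tris–HCl pH 7.5, 0.5 mM TCEP, 10% DMSO; 0.2 μL initial plus 18 × 2 μL injections. Reverse titration used for poorly soluble compounds. Data fitted to a one-site model with offset subtracted; K_D, ΔH, −TΔS and ΔG derived from the fit.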

A short description of assay [7]: Inhibition of Clostridioides difficile-specific DNA adenine methyltransferase PDB 8CXS using 5'-CGA TTC AAA AAG TCC CAA G-3' and 3'-GCT AAG TTT TTC AGG GTT C-5' as substrate and SAM as cosubstrate preincubated for 5 mins followed by substrate and cosubstrate addition and measured after 3 mins by MTase-Glo assay. In a few lines:
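Reaction started with 2.5 μM dsDNA and 40 μM SAM (final), run 3 min, then quenched with 0.1% TFA. SAH measured by MTase-Glo luminescence against an SAH standard curve.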

A short description of assay [8]: Binding affinity to Clostridioides difficile-specific DNA adenine methyltransferase PDB 8CXS by MicroCal PEAQ ITC analysis. The gist of the method: as §2
Assay [9] in a line: Inhibition of Clostridioides difficile-specific DNA adenine methyltransferase mediated methylation using 5'-CGA TTC AAA AAG TCC CAA G-3' and 3'-GCT AAG TTT TTC AGG GTT C-5' as substrate and SAM as cosubstrate preincubated for 5 mins followed by substrate and cosubstrate addition and measured after 3 mins by MTase glo assay.
Assay [10] in a line: Binding affinity to Clostridioides difficile-specific DNA adenine methyltransferase by MicroCal PEAQ-ITC instrument analysis.

Each structure is given as a SMILES string. Calls of active or inactive are those of the source. The calls are words filed in the database; no cut-off is given here.

Chain of mRNA (2'-O-methyladenosine-N(6)-)-methyltransferase (Homo sapiens) (Q9H4Z3 whole entry): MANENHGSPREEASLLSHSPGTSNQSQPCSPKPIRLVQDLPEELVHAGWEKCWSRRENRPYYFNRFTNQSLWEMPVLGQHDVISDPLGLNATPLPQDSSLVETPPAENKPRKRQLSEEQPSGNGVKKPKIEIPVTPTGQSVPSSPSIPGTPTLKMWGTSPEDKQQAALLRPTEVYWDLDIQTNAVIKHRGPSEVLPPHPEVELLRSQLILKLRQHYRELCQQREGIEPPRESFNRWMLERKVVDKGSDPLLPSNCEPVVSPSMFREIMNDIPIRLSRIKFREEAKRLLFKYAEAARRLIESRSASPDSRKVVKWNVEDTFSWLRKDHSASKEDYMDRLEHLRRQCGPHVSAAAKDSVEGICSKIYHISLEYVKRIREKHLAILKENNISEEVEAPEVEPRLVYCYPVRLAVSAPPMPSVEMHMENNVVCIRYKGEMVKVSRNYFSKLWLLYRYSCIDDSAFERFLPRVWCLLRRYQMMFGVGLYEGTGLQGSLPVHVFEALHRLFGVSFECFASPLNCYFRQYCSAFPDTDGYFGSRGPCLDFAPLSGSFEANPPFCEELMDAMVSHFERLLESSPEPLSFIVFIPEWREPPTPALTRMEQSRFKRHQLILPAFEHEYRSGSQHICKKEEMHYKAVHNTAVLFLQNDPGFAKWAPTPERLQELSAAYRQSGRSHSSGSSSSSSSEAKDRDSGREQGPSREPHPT
Chain of DNMT3A-DNMT3L (Mus musculus) (Q9CWR8 whole entry, looked up, other chains not shown): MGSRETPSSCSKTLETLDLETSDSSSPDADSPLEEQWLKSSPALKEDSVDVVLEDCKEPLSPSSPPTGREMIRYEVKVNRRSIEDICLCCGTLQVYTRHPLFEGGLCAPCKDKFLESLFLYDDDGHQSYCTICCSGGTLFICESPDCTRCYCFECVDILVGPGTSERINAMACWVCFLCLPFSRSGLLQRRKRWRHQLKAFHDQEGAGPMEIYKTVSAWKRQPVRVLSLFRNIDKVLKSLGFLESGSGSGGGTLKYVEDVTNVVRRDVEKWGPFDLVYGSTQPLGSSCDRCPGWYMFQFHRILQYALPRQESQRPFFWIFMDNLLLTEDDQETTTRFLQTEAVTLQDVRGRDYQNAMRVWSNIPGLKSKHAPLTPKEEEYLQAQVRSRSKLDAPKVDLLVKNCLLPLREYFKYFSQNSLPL

In the case of `Nc1ncnc2c1ncn2[C@@H]1O[C@H](C[C@@H](N)CC[C@H](N)C(=O)O)[C@@H](O)[C@H]1O` [SINEFUNGIN], the IC50 (commonly the midpoint of a concentration-inhibition curve) in assay [1] was 24 µM. Further, binding in assay [2] was characterised by a dissociation constant (Kd) of 23 µM. Besides, the inhibition entry (in the assay with Caulobacter vibrioides; in [3]; in assay [4]; in assay [5]) was “Active” each time.
For the compound `Nc1ncnc2c1ncn2[C@@H]1O[C@H](CO)[C@@H](O)[C@H]1O` [ADENOSINE], in assay [6], the Kd (usually the constant that tells how readily two partners part at equilibrium) was over 70 µM.
As for `CSC[C@H]1O[C@@H](n2cnc3c(N)ncnc32)[C@H](O)[C@@H]1O` [METHYLTHIOADENOSINE], the IC50 in assay [7] and in assay [9] was 18 µM in each case. In addition, the Kd was found to be 10 µM in assay [8] and 11 µM in [10].
